Assay outcomes (PubChem)
An excerpt weighted towards active compounds, which were near 1.6% of everything screened.
VIM-2 inhibitor – inhibitors of Pseudomonas aeruginosa VIM-2 metallo-beta-lactamase; purified VIM-2, nitrocefin hydrolysis, epi-absorbance fluorescence; inhibition, % at 5.6 µM; actives 0.89% (n = 290,000); AID 1527;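 active = inhibition above the mean of all tested compounds plus 3 SD, cutoff set per screening run, cut at about 7.5% in these data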;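 note: red hydrolysis product quenches plate fluorescence so inhibitors raise well fluorescence; 0% = enzyme with DMSO and 100% = DMSO without enzyme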
DNA FID counter – counter-screen for HCV NS3 helicase inhibitors: DNA intercalator displacement. actives 0.17% (n = 290,000). inhibition, % at 7.9 µM. DNA fluorescent intercalator displacement, fluorescence; in the data active = inhibition above about 37%;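 note: 0% = vehicle and 100% = reference compound; higher means more ethidium bromide displaced from hairpin DNA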
IMP-1 inhibitor – inhibitors of Pseudomonas aeruginosa IMP-1 metallo-beta-lactamase; inhibition, % at 5.6 µM; actives 0.45% (n = 290,000); purified IMP-1, nitrocefin hydrolysis, epi-absorbance fluorescence;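 active = inhibition above the mean plus 3 SD of all compounds in the same screening run, cut at about 4.5% in these data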;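 note: 0% = IMP-1 with DMSO and 100% = DMSO wells lacking enzyme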
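system = purified recombinant IMP-1 beta-lactamase | amount = 0.2 nM IMP-1, as dispensed | medium = HEPES buffer pH 7.1 with ZnSO4 and Brij 35 | times = 25 °C, 15 min preincubation, 25 min reaction | detection = plate fluorescence quenching by hydrolysis product, ex 480/em 530 nm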
HCV core dimer – HCV core protein dimerization inhibition; inhibition, % at 5 µM; TR-FRET GST/Flag-core106 dimerization, 1536-well; actives 0.33% (n = 300,000);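 active = inhibition above the mean of all tested compounds plus 3 SD, set per screening campaign, cut at about 45% in these data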
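Material: GST/Flag-tagged HCV core106 proteins. Incubation: 4 h, 22.5 °C incubation. Read-out basis: inhibition (%) from 671 over 617 nm ratio. Measured by: TR-FRET, excitation 340 nm, emission 617 and 671 nm.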
Numbers without * were called inactive; · = no result shown.

SMILES | VIM-2 inhibitor | DNA FID counter | IMP-1 inhibitor | HCV core dimer
CCN(CC(=O)Nc1ccc2c(c1)OCCO2)Cc1cc(=O)n2ccsc2n1 | -5 | -22 | -4 | 0
O=C(Nc1ccc(S(=O)(=O)N2CCCC2)cc1)c1ccccc1 | · | · | · | 1
COc1ccc(S(=O)(=O)N(C)C(C)CCc2ccco2)cc1 (configuration not stated) | 4 | -28 | 4.9* | 21
CCCCc1nc(Cl)c(CO)n1Cc1ccc(-c2ccccc2-c2nn[nH]n2)cc1 | -2 | -28 | -4 | 6
CCCCN(CC)CCNC(=S)Nc1ccc2nc(N3CCN(C)CC3)cc(C)c2c1 | 1 | 43* | 0 | -6
Clc1nnc(N/N=C/c2ccccc2)c2ccccc12 | 0 | 0 | 2 | -1
Cc1ccc2nc3c(cc(S(=O)(=O)c4ccccc4)c(=N)n3Cc3ccco3)c(=O)n2c1 | -1 | -1 | -2 | 13
COc1cc(/C=C2/C(=O)NN(c3ccc(Cl)cc3)C2=O)cc(Br)c1O | -4 | -12 | 9.7* | -6
O=c1cc(CN2CCCc3ccccc32)nc2sccn12 | 3 | 3 | 3 | 2
Cc1csc(NC(=O)CCc2nc3ccccc3s2)n1 | -1 | -12 | -4 | 55*
Cc1nc(N)sc1-c1csc(Nc2ncccn2)n1 | 2 | 0 | 27* | ·
O=C(NCCc1ccccc1)c1ccc2nc(-c3ccco3)c(-c3ccco3)nc2c1 | -5 | -18 | -3 | 65*
CCOC(=O)c1cc2c(=O)n3cccc(C)c3nc2n(CC(C)C)c1=NC(=O)c1ccco1 | 5 | 0 | -1 | 9
CCOC(=O)c1ccc2c(c1)C1C=CCC1C(C(=O)O)N2 (configuration not stated) | 1 | -11 | -2 | 88*
Cc1nc(SCc2ccccc2C#N)n[nH]1 | 1 | 7 | 4.9* | 0
Cc1ccc(C(=O)/C=C/c2ccc(F)cc2)o1 | 0 | 0 | 0 | -5
Cc1ccc(C)c(N2CCN(C(=O)CSc3ccsc3[N+](=O)[O-])CC2)c1 | -3 | 3 | -2 | 56*
Cc1oc2c(cc(NS(=O)(=O)c3ccc(F)cc3)c3ccccc32)c1C(=O)O | -3 | -19 | 5.8* | 13
OC1CN=C2CCCc3c2n(c2ccc(Cl)cc32)C1 (configuration not stated) | -2 | 3 | -3 | 0
CN(c1ccc(Cl)cc1)c1cc(=O)n(C)c2ccccc12 | -1 | -14 | -2 | 67*
Cc1ccc(OCC(=O)Nn2cnnc2)c(Br)c1 | -3 | -4 | 2 | -4
COc1ccc(Br)cc1/C=c1\sc2nc(-c3ccco3)nn2c1=O | · | · | · | 57*
Nc1nonc1C(=O)NCCNc1ccc([N+](=O)[O-])cn1 | -2 | -5 | -2 | -2
COc1cccc2c3c(c(C)nc12)CCN3c1ccccc1 | 11* | 10 | -2 | -8
Cc1cc(C)cc(NC(=O)CSc2cc(C(=O)c3nccn3C)c3ccccc3n2)c1 | -2 | -4 | -4 | -10
SMILES | VIM-2 inhibitor | DNA FID counter | IMP-1 inhibitor | HCV core dimer
CCCCCC#CCC#CCC#CCC#CCCCC(=O)O | -2 | -31 | 0 | 54*
O=C(Nc1ccc2nc3ccccc3nc2c1)c1ccccc1 | 1 | 5 | -2 | -15
Clc1ccc(CSc2ccc(-c3cccnc3)nn2)cc1 | -6 | -19 | -5 | 1
CCc1nn(CC(=O)NCCC(C)C)c(=O)c2cc3c(OC)cccc3n12 | 3 | -15 | 4 | -7
CCOC(=O)CCn1nc(-c2ccccc2)cc1N | -2 | -1 | -1 | -34
COc1ccc(Cl)cc1NC(=O)CSc1nnc(CN2CCOCC2)n1-c1ccc(Cl)cc1 | 1 | -38 | -1 | 0
O=C(COc1ccc2c3c(c(=O)oc2c1)CCC3)N1CCCCC1 | 12* | -25 | -2 | -8
O=C1Nc2ccccc2/C1=C/c1cccnc1 | -1 | 10 | -3 | -4
O=C(Nc1ccccc1)Nc1cccc(C(F)(F)F)c1 | -3 | 8 | -5 | 1
COCCCNCCOCCOc1c(OC)cccc1OC | -2 | 7 | -2 | -2
COc1ccc2cc(C)c3nnc(SCc4cccnc4)n3c2c1 | 8.9* | -7 | -2 | -3
O=C(CC1N=C2c3ccccc3N=C(SCc3ccc(F)cc3)N2C1=O)NCc1ccco1 (configuration not stated) | 0 | -40 | -2 | 0
COc1cc(COc2ccc3c(C)c(CCC(=O)O)c(=O)oc3c2)cc(OC)c1OC | -1 | -31 | -2 | 9
